Measured values of several laboratories.
Protocols differ between the studies behind these lines.
Method: competition with immobilised ligand
JAK3 JH1: Tyrosine-protein kinase JAK3, JH1 (JAK3, Homo sapiens, UniProt P52333)
JAK3: Tyrosine-protein kinase JAK3 (JAK3, Homo sapiens, UniProt P52333)

Structure (SMILES)	target	read-out	concentration	remaining binding [%]
C=CC(=O)N1CCC(C(=O)NCC(=O)N2CCN(c3nc(-c4cnc(N)nc4C(F)F)nc(N4CCOCC4)n3)CC2)CC1	JAK3 JH1	binding	1 µM	88
O=C(c1ccc(Nc2nccc(-c3cc4ccccc4s3)n2)cc1)N1CCC(N2CCCC2)CC1	JAK3 JH1	binding	1 µM	0.4
O=C(NCc1ncc(C(F)(F)F)cc1Cl)c1ccc2c(c1)C1(CCS(=O)(=O)CC1)[C@H](C1CC1)N2S(=O)(=O)c1ccc(F)cc1	JAK3 JH1	cell-free assay	1 µM	79
C[C@@H]1CN(c2ccc3ncc(-c4ccc5[nH]nc(C6CC6)c5c4)n3n2)C[C@H](C)O1	JAK3	binding	0.5 µM	11
NS(=O)(=O)c1cc(NC(=O)C2(c3ccccc3Cl)CC2)ccc1Oc1cccc(Cl)c1	JAK3 JH1	cell-free assay	1 µM	64
F[C@@H]1CCN(c2nccc(-c3cnn4ncccc34)n2)C1	JAK3 JH1	cell-free assay	1 µM	100
O=C(NCCCN1CCOCC1)c1ccc(Nc2ncc(Cl)c(-c3ccc(Cl)s3)n2)cc1	JAK3 JH1	binding	1 µM	0.8
N#Cc1ccccc1CSc1nnc2c(n1)[nH]c1ccccc12	JAK3 JH1	binding	10 µM	93
CN(CCCC(F)(F)F)c1nccc(-c2cnn3ncccc23)n1	JAK3 JH1	cell-free assay	1 µM	71
COc1cnc(Nc2cccc(S(N)(=O)=O)c2)nc1N1CCN(c2ccccc2)C(=O)C1	JAK3 JH1	binding	1 µM	16
COc1ccc2cc(OCC3(C(=O)O)CN(C(=O)c4ccc(F)cc4)C3)ccc2c1	JAK3 JH1	cell-free assay	1 µM	100
CN(C)c1nccc(-c2cnc3ncccn23)n1	JAK3 JH1	cell-free assay	1 µM	93
COC(=O)Nc1nc2ccc(C(=O)c3ccccc3)cc2[nH]1	JAK3	cell-free assay	10 µM	29
O=S(=O)(NC1CCC(c2cc(F)ccc2F)(S(=O)(=O)c2ccc(Cl)cc2)CC1)C(F)(F)F (stereo not shown)	JAK3 JH1	cell-free assay	1 µM	100
FC(F)(F)Oc1cccc(-c2cnc3ccc(-c4ccncc4)nn23)c1	JAK3 JH1	cell-free assay	5 µM	23
COc1cnc(Nc2cccc(S(N)(=O)=O)c2)nc1N1CCN(c2ccccc2)CC1	JAK3 JH1	binding	1 µM	42
Nc1c(C(=O)NCc2ccc(C(=O)NCCCC3CCCCC3)cc2)cnn1-c1ccccc1	JAK3 JH1	cell-free assay	0.1 µM	100
N[C@@H]1CCN(c2nccc(-c3cnn4ncccc34)n2)C1	JAK3 JH1	cell-free assay	1 µM	100
O=C(Nc1cccnn1)N1CCC(=Cc2cccc(Oc3ccc(C(F)(F)F)cn3)c2)CC1	JAK3 JH1	cell-free assay	1 µM	100
O=C(c1ccc(Nc2ncc(Cl)c(-c3ccc(Cl)s3)n2)cc1)N1CCC(N2CCCC2)CC1	JAK3 JH1	binding	1 µM	0.3
CC1=C(C#N)C(c2ccc3c(c2)c(NC(=O)c2ccccc2C)nn3C)C(C#N)=C(C)N1	JAK3 JH1	cell-free assay	1 µM	83
O=C(NCC1CCOCC1)c1n[nH]cc1NC(=O)c1c(F)cccc1F	JAK3 JH1	binding	1 µM	91
